Only some compounds are listed: those with a hit (about 2.2% of all), similar ones and a draw of the others.
GalR3 antag: human GalR3 antagonism | O60755 | HEK293 GalR3-CNG cAMP membrane potential fluorescence; galR3 body fused to GalR1 C-terminus | inhibition, % at 3 µM | actives 0.44% (n = 360,000);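 active = inhibition above the screen-wide average plus 3 SD, cut at about 13% in these data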;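 also: forskolin and galanin both at EC90 stimulate the cells; cAMP rise reported by CNG channel membrane potential dye signal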
Target sequence (O60755 1-299 limits assumed): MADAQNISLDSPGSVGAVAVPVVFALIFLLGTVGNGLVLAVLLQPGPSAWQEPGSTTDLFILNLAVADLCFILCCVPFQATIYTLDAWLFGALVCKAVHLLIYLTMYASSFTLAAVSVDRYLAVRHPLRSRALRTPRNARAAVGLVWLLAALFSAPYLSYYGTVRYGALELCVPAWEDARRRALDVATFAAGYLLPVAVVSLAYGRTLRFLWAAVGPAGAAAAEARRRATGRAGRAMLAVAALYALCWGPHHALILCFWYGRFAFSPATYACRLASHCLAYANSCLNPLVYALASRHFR
SMARCA2 act: activators of SMARCA2 function | MG213 cells, MMTV-luciferase reporter, dexamethasone, overnight | activation, % at 9.1 µM | actives 1% (n = 370,000) | AID 652017; in the data active = activation above about 7.8%
NR2E3 ag-1: activates human NR2E3 receptor. CHO-S Gal4-NCOR/VP16-NR2E3 two-hybrid, luciferase. actives 0.35% (n = 360,000). Q9Y5X4. inhibition of corepressor binding, % at 3.98 µM;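 active = inhibition above the mean of all tested compounds plus 3 SD, cut at about 70% in these data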;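 also: higher means lower luciferase signal from less NR2E3 corepressor binding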
NR2E3 ag-2: agonists of human nuclear receptor NR2E3. GST-NR2E3/biotin-RetCOR TR-FRET, 1536-well. AID 2300. inhibition of corepressor binding, % at 4.78 µM. actives 0.12% (n = 320,000);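 active = percent inhibition above the cutoff of mean plus 3 SD of all tested compounds, set per screening campaign, cut at about 20% in these data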
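system = GST-tagged NR2E3 plus biotinylated RetCOR corepressor | input = 1.35 nM GST-NR2E3 | also added = 7 nM biotin-RetCOR | schedule = 5 h incubation at 4 °C | measured by = TR-FRET with europium anti-GST and streptavidin-D2, 340 nm excitation | read-out = percent loss of FRET ratio relative to control wells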
NR2F2 inh: blocks human COUP-TFII nuclear receptor; P24468; HEK293T NGFI-A luciferase reporter, luminescence; AID 686940; inhibition, % at 8.6 µM; actives 0.7% (n = 370,000);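 active = inhibition above a per-plate cutoff, mean inhibition of test wells between control levels plus 3 SD, cut at about 38% in these data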;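 also: cells cotransfected with COUP-TFII expression vector driving the NGFI-A reporter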
Target sequence (P24468 whole entry, looked up): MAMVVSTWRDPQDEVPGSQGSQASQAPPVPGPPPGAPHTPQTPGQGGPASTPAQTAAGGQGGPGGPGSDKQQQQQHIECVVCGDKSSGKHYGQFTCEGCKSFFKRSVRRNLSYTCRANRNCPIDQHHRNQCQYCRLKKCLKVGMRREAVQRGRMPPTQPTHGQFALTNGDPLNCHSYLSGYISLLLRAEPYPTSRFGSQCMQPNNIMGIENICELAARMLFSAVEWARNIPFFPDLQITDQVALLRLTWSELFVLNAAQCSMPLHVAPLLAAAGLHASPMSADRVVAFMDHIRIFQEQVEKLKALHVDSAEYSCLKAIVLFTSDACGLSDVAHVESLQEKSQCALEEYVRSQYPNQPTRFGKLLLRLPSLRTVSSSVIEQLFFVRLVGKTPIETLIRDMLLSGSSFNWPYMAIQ
NR2E3 ag confirm: NR2E3 agonism confirmed in two-hybrid assay. shares compounds with NR2E3 ag-1. CHO-S mammalian two-hybrid NR2E3-NCOR, luciferase luminescence. inhibition, % at 3.98 µM. actives 51% (n = 2,300). AID 624378;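 active = average inhibition above a cutoff equal to the mean inhibition of all tested compounds plus one SD, cut at about 70% in these data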
GAL4-VP16 luc: reduces GAL4-VP16 reporter signal in NR2E3 counterscreen | CHO-S GAL4-VP16 luciferase reporter, luminescence | shares compounds with NR2E3 ag-1 | inhibition, % at 3.98 µM | AID 624379 | actives 29% (n = 2,300);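 active = mean inhibition above a cutoff equal to the average over all tested compounds plus one standard deviation, cut at about 70% in these data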;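 also: luciferase from a UAS reporter driven by GAL4-VP16 transactivation; higher means less reporter light so more repression of VP16 activity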
Numbers stand for hits.

How did CCCCCCCCNC(=O)C1CSCCS(=O)(=O)N1Cc1ccccc1 (centres undefined) do in these assays?
SMARCA2 act: inactive; NR2F2 inh: inactive

Results for COC(=O)C1=C(C)N(Cc2cccc(C(F)(F)F)c2)C(=NCc2ccc3c(c2)OCO3)NC1c1ccc(F)cc1 (centres undefined) ?
GalR3 antag: inactive; SMARCA2 act: inactive; NR2F2 inh: inactive

What do the screens show for `CCCc1cc(=O)n2[nH]cc(-c3ccc(Cl)cc3)c2n1`?
GalR3 antag: inactive; SMARCA2 act: inactive; NR2E3 ag-1: 93; NR2F2 inh: inactive; NR2E3 ag confirm: 98; GAL4-VP16 luc: 71

Results for Cc1cccc(C)c1-n1nnnc1C1c2ccccc2OCC(=O)N1Cc1ccc(F)cc1 (centres undefined) ?
SMARCA2 act: inactive; NR2F2 inh: inactive

What do the screens show for `O=C(NNS(=O)(=O)c1ccc(F)cc1F)C1Cc2c(ccc3ccccc23)O1` (centres undefined)?
GalR3 antag: inactive; SMARCA2 act: inactive; NR2E3 ag-1: inactive; NR2E3 ag-2: inactive; NR2F2 inh: inactive; NR2E3 ag confirm: 84.7; GAL4-VP16 luc: 71.9

How did CC(=O)c1ccc(NS(=O)(=O)c2ccc(CC(C)C)cc2)cc1 do in these assays?
GalR3 antag: inactive; SMARCA2 act: inactive; NR2E3 ag-1: inactive; NR2E3 ag-2: inactive; NR2F2 inh: inactive; NR2E3 ag confirm: 90; GAL4-VP16 luc: inactive

How did O=C(CSc1nnc(-c2ccco2)n1-c1ccc(Cl)cc1)Nc1ccc(S(=O)(=O)Nc2nccs2)cc1 do in these assays?
SMARCA2 act: inactive; NR2F2 inh: inactive

What do the screens show for `Cc1ccc(NS(=O)(=O)c2ccc(-c3cnc(C4CC4)o3)cc2)c(C)c1`?
GalR3 antag: inactive; SMARCA2 act: inactive; NR2E3 ag-1: 78.8; NR2E3 ag-2: inactive; NR2F2 inh: inactive; NR2E3 ag confirm: inactive; GAL4-VP16 luc: inactive

Results for CN(Cc1ccccc1)C(=O)OCc1cn(Cc2ccc(F)c(F)c2)nn1 ?
SMARCA2 act: inactive; NR2F2 inh: inactive

How did COc1ccc2c(c1)C(CC(C)=O)N(c1ccc(-c3cnc(OC)nc3)cc1)C(c1ccsc1)=C2 (centres undefined) do in these assays?
GalR3 antag: inactive; SMARCA2 act: inactive; NR2E3 ag-1: inactive; NR2F2 inh: inactive

Results for COc1cc2c(cc1OC)-c1cc(N3CCc4ccccc43)nc(=O)n1CC2 ?
GalR3 antag: inactive; SMARCA2 act: inactive; NR2E3 ag-1: inactive; NR2E3 ag-2: inactive; NR2F2 inh: inactive

What do the screens show for `N#CCC[C@H]1CC[C@]2(CCCN(Cc3cccc4ccccc34)C2)O1`?
SMARCA2 act: inactive; NR2F2 inh: inactive

How did CCn1ncc2c(=O)c(C(=O)c3ccccc3)c[nH]c21 do in these assays?
GalR3 antag: inactive; SMARCA2 act: inactive; NR2F2 inh: inactive

How did CC1(C)CC(=O)c2c(O)cc(OCC(=O)Nc3ccc(S(N)(=O)=O)cc3)cc2O1 do in these assays?
GalR3 antag: inactive; SMARCA2 act: inactive; NR2E3 ag-1: inactive; NR2E3 ag-2: inactive; NR2F2 inh: inactive

Results for CCOC(=O)c1cccc(NC(=O)CN(C)S(=O)(=O)c2ccc(Cl)s2)c1 ?
SMARCA2 act: inactive; NR2F2 inh: inactive

How did COCCCNC(=O)C[C@H]1C[C@@]2(C(=O)OC)C(=C[C@H](C(C)C)O[C@@H]2C2CC2)N(Cc2ccc(Cl)cc2Cl)C1=O do in these assays?
SMARCA2 act: inactive; NR2F2 inh: inactive

How did CCCn1c(C)cc(C(=O)COc2ccc(C)nc2[N+](=O)[O-])c1C do in these assays?
GalR3 antag: inactive; SMARCA2 act: inactive; NR2E3 ag-1: inactive; NR2E3 ag-2: inactive; NR2F2 inh: inactive

Results for CCc1cc2c(=O)nc3n(c2s1)Cc1ccccc1/C3=C(/O)c1ccc(F)cc1 ?
GalR3 antag: inactive; SMARCA2 act: inactive; NR2E3 ag-1: inactive; NR2E3 ag-2: inactive; NR2F2 inh: inactive; NR2E3 ag confirm: inactive; GAL4-VP16 luc: inactive

What do the screens show for `COc1ccc2c(c1)CCCN2C(=O)C1CCCN(S(=O)(=O)c2ccccc2)C1` (centres undefined)?
SMARCA2 act: inactive; NR2F2 inh: inactive

How did Cc1ccc(-n2c(C)nc3c(cnn3-c3ccc(F)cc3)c2=O)cc1C do in these assays?
GalR3 antag: inactive; SMARCA2 act: inactive; NR2E3 ag-1: inactive; NR2E3 ag-2: inactive; NR2F2 inh: inactive; NR2E3 ag confirm: 88; GAL4-VP16 luc: inactive

Results for CC[C@@H]1/C(=C/c2ccccc2)N2C(=O)C[C@@H](c3ccccc3)N=C2N1Cc1ccc(OC)cc1OC ?
NR2F2 inh: inactive

What do the screens show for `O=S(Cc1ccc(Br)cc1)Cc1nnc(SCc2c(F)cccc2Cl)n1-c1ccccc1` (centres undefined)?
GalR3 antag: inactive; SMARCA2 act: inactive; NR2E3 ag-1: inactive; NR2E3 ag-2: inactive; NR2F2 inh: inactive

Results for CCOC(=O)c1cccc(-c2cc(C(=O)OC)c3n(c2=O)CCC3)c1 ?
SMARCA2 act: inactive; NR2F2 inh: inactive

How did N#Cc1c(-c2cccs2)nc(SCc2ccc(Cl)cc2)[nH]c1=O do in these assays?
GalR3 antag: inactive; SMARCA2 act: inactive; NR2E3 ag-1: 78.1; NR2F2 inh: inactive; NR2E3 ag confirm: 97.3; GAL4-VP16 luc: inactive

Results for CCC(NC(=O)c1ccc2nc(Cc3ccc(OC)cc3)oc2c1)c1ccncc1 (centres undefined) ?
GalR3 antag: inactive; SMARCA2 act: inactive; NR2E3 ag-1: inactive; NR2E3 ag-2: inactive; NR2F2 inh: inactive; NR2E3 ag confirm: 83.5; GAL4-VP16 luc: inactive

How did COCc1nnc(NC(=O)c2ccc(S(=O)(=O)N(CC(C)C)CC(C)C)cc2)o1 do in these assays?
GalR3 antag: inactive; SMARCA2 act: inactive; NR2E3 ag-1: 77.3; NR2E3 ag-2: inactive; NR2F2 inh: inactive; NR2E3 ag confirm: 89.3; GAL4-VP16 luc: inactive

Results for OC(c1ccccc1)(c1ccccc1)C1CCN(CCCNc2ccccc2F)CC1 ?
SMARCA2 act: inactive; NR2F2 inh: inactive

Results for CC(C)c1cc(C(C)C)c(S(=O)(=O)N2CCC(C(=O)NCC3COCCO3)CC2)c(C(C)C)c1 (centres undefined) ?
SMARCA2 act: inactive; NR2F2 inh: inactive

What do the screens show for `C(=N\N=C\c1cccnc1)/c1cccnc1`?
NR2E3 ag-1: inactive; NR2E3 ag-2: inactive

Results for COc1ccc(CNC(=O)c2sc3nc(C)c(Cl)c(C)c3c2N)cc1 ?
SMARCA2 act: inactive; NR2F2 inh: inactive

How did O=C(c1ccccc1)c1nn(-c2ccccc2)c(=O)cc1C(F)(F)F do in these assays?
GalR3 antag: inactive; SMARCA2 act: inactive; NR2E3 ag-1: inactive; NR2E3 ag-2: inactive; NR2F2 inh: inactive
